# Measured values collected from several papers.
# Each line is one published result; the experiments were not run side by side.
# Oprm1: Mu-type opioid receptor (Oprm1, Rattus norvegicus, UniProt P33535)
# PI4KA: Phosphatidylinositol 4-kinase alpha (PI4KA, Homo sapiens, UniProt P42356)
SMILES,target,assay,conditions,quantity,result
C#Cc1n[nH]c2c(-c3cn(C(C)c4ccccn4)c(=O)[nH]c3=O)cc(F)cc12 (stereo not shown),"Vascular endothelial growth factor receptor 1 (FLT1, Homo sapiens, UniProt P17948)","enzyme activity, inhibitor",1 µM,inhibition,-3.1%
Nc1ncc(-c2nc(N3CCOCC3)nc(N3CCOCC3)n2)c(C(F)F)n1,"Mast/stem cell growth factor receptor Kit (KIT, Homo sapiens, UniProt P10721, A829P)","binding, competition with immobilised ligand",10 µM,remaining binding,80%
CC[C@@H](C)[C@@H]1CN([C@@H](CC2CCCCC2)CN2CCC[C@H]2CN2CCNC[C@@H]2CO)CCN1CCc1ccc(Cl)c(Cl)c1,Oprm1,"ligand displacement, radioligand","0.5 µM, 1 h, pH 7.5, cell membranes",remaining binding,97.8%
CC(C)(C)c1nc2c(s1)c1nc(N)ncc1c1ccc(NS(=O)(=O)c3c(F)cccc3F)c(F)c12,"Tau-tubulin kinase 1 (TTBK1, Homo sapiens, UniProt Q5TCY1)","enzyme activity, inhibitor, radiometric",1 µM,remaining activity,79%
COc1ncccc1-c1cnn2ccc(N3CCN(C(=O)OC(C)C)CC3)nc12,"Casein kinase II subunit alpha (CSNK2A1, Homo sapiens, UniProt P68400)","binding, competition with immobilised ligand",1 µM,remaining binding,79%
Oc1ccc(C[C@@H]2CN([C@H](Cc3ccc4ccccc4c3)CN3CCC[C@H]3CN3CCNC[C@@H]3Cc3ccc4ccccc4c3)CCN2CCC23CC4CC(CC(C4)C2)C3)cc1,Oprm1,"ligand displacement, radioligand","0.5 µM, 1 h, pH 7.5, cell membranes",remaining binding,112%
Cn1cc(-c2cc(F)cc(N3CCn4c(cc5c4CCCC5)C3=O)c2CO)cc(Nc2ccc(N3CCN(C4COC4)CC3)cn2)c1=O,PI4KA,"enzyme activity, inhibitor",0.1 µM,inhibition,6%
O=C(c1cc(O)c(O)c([N+](=O)[O-])c1)c1ccccc1F,"Transthyretin (TTR, Homo sapiens, UniProt P02766)","binding, SPR",,koff,0.132 s⁻¹
CCCC[C@H]1CNCCN1C[C@@H]1CCCN1C[C@@H](Cc1ccc2ccccc2c1)N1CCN(CCC23CC4CC(CC(C4)C2)C3)[C@H]([C@@H](C)O)C1,Oprm1,"ligand displacement, radioligand","0.5 µM, 1 h, pH 7.5, cell membranes",remaining binding,102%
Cn1cc(-c2cccc(N3CCc4c(sc5c4CC(C)(C)C5)C3=O)c2CO)cc(Nc2ccncn2)c1=O,PI4KA,"enzyme activity, inhibitor",1 µM,inhibition,-5%
Cc1nn(C)cc1-c1nc2c(N3CCN(Cc4ccc(Cl)cc4)CC3)c(Cl)cnc2[nH]1,"Mast/stem cell growth factor receptor Kit (KIT, Homo sapiens, UniProt P10721, D816H)","binding, competition with immobilised ligand",1 µM,remaining binding,71%
C[C@@H](O)[C@@H]1CN([C@H](Cc2ccc3ccccc3c2)CN2CCC[C@H]2CN2CCNC[C@@H]2Cc2ccc3ccccc3c2)CCN1CCc1ccc(Cl)c(Cl)c1,Oprm1,"ligand displacement, radioligand","0.5 µM, 1 h, pH 7.5, cell membranes",remaining binding,109%
COc1cc(Cl)c(C(=O)N[C@@H](CN[C@H]2CC[C@@H](N)CC2)Cc2ccc(C#N)cc2)cc1-c1ccc(CN[C@H](C)c2ccc(C)cc2)o1,"Serine/threonine-protein kinase Nek11 (NEK11, Homo sapiens, UniProt Q8NG66)","enzyme activity, inhibitor",1 µM,remaining activity,107%
